Activity calls are given as the source filed them. No cut-off for these calls is given here. Residues, ends and D or L forms follow the SMILES beside them.

For 2 compounds, IC50 and Activity results are on record in ChEMBL document CHEMBL3351848, “Novel insights into structure and function of factor XIIIa-inhibitor tridegin” (J Med Chem, 2014).

Assay [1] concerns the target T1, Coagulation factor XIII A chain (Homo sapiens, UniProt P00488).
T1 sequence (P00488 whole entry): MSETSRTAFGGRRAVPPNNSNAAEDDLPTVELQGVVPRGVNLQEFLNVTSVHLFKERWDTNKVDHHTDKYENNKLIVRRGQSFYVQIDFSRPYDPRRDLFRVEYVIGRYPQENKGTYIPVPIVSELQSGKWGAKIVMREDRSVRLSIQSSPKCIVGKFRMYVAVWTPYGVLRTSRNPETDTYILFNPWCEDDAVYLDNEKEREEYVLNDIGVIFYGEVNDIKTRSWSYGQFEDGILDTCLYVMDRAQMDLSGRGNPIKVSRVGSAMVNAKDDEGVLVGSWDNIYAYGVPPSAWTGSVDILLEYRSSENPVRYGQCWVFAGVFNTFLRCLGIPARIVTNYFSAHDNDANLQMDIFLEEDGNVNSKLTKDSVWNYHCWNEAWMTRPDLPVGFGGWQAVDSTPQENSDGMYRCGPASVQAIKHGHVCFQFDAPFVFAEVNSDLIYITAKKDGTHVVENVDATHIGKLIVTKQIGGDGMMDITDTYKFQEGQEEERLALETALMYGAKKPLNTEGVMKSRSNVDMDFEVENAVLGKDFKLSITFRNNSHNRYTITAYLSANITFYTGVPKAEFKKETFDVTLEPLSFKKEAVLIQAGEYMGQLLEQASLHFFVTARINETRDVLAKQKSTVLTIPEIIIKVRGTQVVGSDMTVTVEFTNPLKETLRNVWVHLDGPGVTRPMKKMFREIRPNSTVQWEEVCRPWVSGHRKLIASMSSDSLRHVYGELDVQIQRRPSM
The assay is described as follows: Inhibition of recombinant F13a (unknown origin) using H-Tyr-Glu(pNA)-Val-Lys-Val-Ile-Gly-NH2 as substrate by chromogenic assay.

The target of assay [2] is T2, Coagulation factor XIII B chain (Homo sapiens) (UniProt P05160).
T2 sequence (whole entry): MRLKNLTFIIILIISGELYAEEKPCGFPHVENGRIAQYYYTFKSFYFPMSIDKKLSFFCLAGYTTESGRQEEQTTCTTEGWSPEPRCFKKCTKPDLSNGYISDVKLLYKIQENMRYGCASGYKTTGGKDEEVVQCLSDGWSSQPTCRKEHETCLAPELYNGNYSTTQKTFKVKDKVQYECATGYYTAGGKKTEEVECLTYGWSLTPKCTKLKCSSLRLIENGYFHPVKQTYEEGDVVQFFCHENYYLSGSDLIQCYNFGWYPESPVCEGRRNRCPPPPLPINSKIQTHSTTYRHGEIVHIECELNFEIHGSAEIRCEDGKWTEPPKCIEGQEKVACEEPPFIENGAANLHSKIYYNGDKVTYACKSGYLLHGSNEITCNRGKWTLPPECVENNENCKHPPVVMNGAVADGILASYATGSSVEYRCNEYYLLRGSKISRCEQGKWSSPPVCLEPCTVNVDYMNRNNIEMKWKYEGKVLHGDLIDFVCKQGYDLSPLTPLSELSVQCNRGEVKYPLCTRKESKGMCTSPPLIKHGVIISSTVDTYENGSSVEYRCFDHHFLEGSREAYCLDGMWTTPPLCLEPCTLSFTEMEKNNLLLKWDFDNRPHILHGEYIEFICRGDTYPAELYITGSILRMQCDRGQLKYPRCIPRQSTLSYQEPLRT
The assay can be described thus: Binding affinity to nonactivated recombinant F13B subunit (unknown origin) by microscale thermophoresis method. The method in brief: (§1)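 Carboxyfluorescein-labeled peptide (2 μM solution, before mixing) in 50 mM Tris-HCl pH 7.5, 0.9% w/v NaCl, with Tween-20 to 0.1% final. Mixed with an equal volume of protein (FXIIIa, FXIII-A or FXIII-B) in the same buffer, 15 concentrations spanning 3.1 μM to 0.1 nM. After 20 min incubation, the mixture was loaded into glass capillaries and thermophoresis read three times per capillary.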

Assay [3] deals with T3, Coagulation factor XIII A chain (Homo sapiens) (UniProt P00488).
T3 sequence (whole entry): T1 sequence (P00488 whole entry)
The assay can be described thus: Binding affinity to nonactivated recombinant F13A subunit (unknown origin) by microscale thermophoresis method. Put shortly:
as §1

With `CC[C@H](C)[C@H](NC(=O)[C@H](CC(=O)O)NC(=O)[C@H](CC(=O)O)NC(=O)[C@H](CCSC)NC(=O)[C@@H]1CCCN1C(=O)[C@H](CCCCN)NC(=O)[C@@H](NC(=O)[C@H](CC(C)C)NC(=O)[C@H](CCC(=O)O)NC(=O)[C@@H](N)CO)[C@@H](C)CC)C(=O)N[C@@H](Cc1ccc(O)cc1)C(=O)N[C@@H](CCC(N)=O)C(=O)N[C@@H](CCCNC(=N)N)C(=O)N1CCC[C@H]1C(=O)N[C@H](C(=O)N[C@@H](CCC(=O)O)C(=O)N[C@@H](Cc1ccccc1)C(=O)N1CCC[C@H]1C(=O)N[C@@H](CC(N)=O)C(=O)N[C@@H](CC(C)C)C(=O)N1CCC[C@H]1C(=O)N[C@@H](CC(C)C)C(=O)O)C(C)C` (H-SELIKPMDDIYQRPVEFPNLPL-OH), the IC50 in assay [1] was 1900 nM.
As for `CC[C@H](C)[C@H](NC(=O)[C@H](CC(=O)O)NC(=O)[C@H](CC(=O)O)NC(=O)[C@H](CCSC)NC(=O)[C@@H]1CCCN1C(=O)[C@H](CCCCN)NC(=O)[C@@H](NC(=O)[C@H](CC(C)C)NC(=O)[C@H](CCC(=O)O)NC(=O)[C@H](CO)NC(=O)[C@H](CCCNC(=N)N)NC(=O)[C@@H]1CCCN1C(=O)[C@H](CCCNC(=N)N)NC(=O)[C@H](CS)NC(=O)[C@H](CCC(N)=O)NC(=O)[C@@H]1CCCN1C(=O)[C@@H](NC(=O)[C@H](Cc1ccccc1)NC(=O)[C@H](C)N)[C@@H](C)CC)[C@@H](C)CC)C(=O)N[C@@H](Cc1ccc(O)cc1)C(=O)N[C@@H](CCC(N)=O)C(=O)N[C@@H](CCCNC(=N)N)C(=O)N1CCC[C@H]1C(=O)N[C@H](C(=O)N[C@@H](CCC(=O)O)C(=O)N[C@@H](Cc1ccccc1)C(=O)N1CCC[C@H]1C(=O)N[C@@H](CC(N)=O)C(=O)N[C@@H](CC(C)C)C(=O)N1CCC[C@H]1C(=O)N[C@@H](CC(C)C)C(=O)N[C@@H](CCCCN)C(=O)N1CCC[C@H]1C(=O)N[C@@H](CCCNC(=N)N)C(=O)N[C@@H](CCC(=O)O)C(=O)O)C(C)C` (H-AFIPQCRPRSELIKPMDDIYQRPVEFPNLPLKPRE-OH), the outcome in assay [2] and in assay [3] was inactive. The IC50 in assay [1] was 1700 nM.
